The Tmax is the time at which the peak concentration occurs. A word on the half-life: it is how long it takes for the measured level to halve. The Cmax is the maximum level reached in the sampled fluid or tissue. As usually defined, the AUC(0-t) is exposure summed from dosing to a finite time, without extrapolation to infinity. One may read the AUC(0-inf) as total exposure, with the tail of the curve extrapolated. The term solubility denotes the concentration that dissolves in the medium under given conditions.

In brackets after ≈: the same amount, converted by molar mass.

A short description of data set [1]: Tmax in Swiss mouse at 10 mg/kg, po by ESI-LC/MS/MS method. The class given is ADME, organism-based. On the set-up: dose 10 mg/kg, route oral. To be noted: in vivo. Summed up: (§1)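 Oral dose of 10 mg/kg, given as a 1 mg/ml suspension in 0.5% CMC with Tween 80 to weighed Swiss mice (n = 4). Blood was drawn at 0.08–24 h, and plasma was kept on ice, centrifuged at 4 °C and stored at −80 °C. Levels were measured by ESI-LC/MS/MS. Parameters came from non-compartmental analysis: Cmax and Tmax read from the profile, AUC0–t by linear trapezoidal rule, AUCinf extrapolated, and T1/2 = 0.693/λz.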

The nature of data set [2]: Half life in Swiss mouse at 10 mg/kg, po by ESI-LC/MS/MS method. It counts as ADME, organism-based. On the set-up: dose 10 mg/kg, route oral. The note with it: in vivo. Summed up: as §1
The nature of data set [3]: Cmax in Swiss mouse at 10 mg/kg, po by ESI-LC/MS/MS method. Details: dose 10 mg/kg, route oral. To be noted: in vivo. The class given is ADME, organism-based. Summed up:
as §1

Data set [4] in a line: AUC (0 to t) in Swiss mouse at 10 mg/kg, po by ESI-LC/MS/MS method. The note with it: plasma. It counts as ADME, organism-based. On the set-up: dose 10 mg/kg, route oral. The gist of the method:
as §1

A short description of data set [5]: AUC (infinity) in Swiss mouse at 10 mg/kg, po by ESI-LC/MS/MS method. The class given is ADME, organism-based. On the set-up: time infinity, dose 10 mg/kg, route oral. The note with it: plasma. The gist of the method:
as §1

Data set [6] has as its system Mus musculus. Put plainly: Antihyperlipidemic activity in Swiss mouse assessed as reduction in plasma triglyceride level at 3 mg/kg, po after 1 to 4 hrs by acute fat tolerance test relative to control. The class given is functional. On the set-up: scale not given: the % may be the effect or the level left. The gist of the method: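 Fasted Swiss mice (4–5 weeks, 25–30 g) were given 3 mg/kg by oral gavage as a suspension in 0.5% CMC with Tween 80, or vehicle (0.5% CMC). An olive oil bolus (10 ml/kg) followed 1 h later. Plasma was taken at 1, 2, 3 and 4 h and triglycerides were measured with a kit. The triglyceride AUC0–4 h was expressed as percent reduction, with the vehicle group taken as 100%.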

Data set [7] is described as follows: Solubility of the compound at pH 7.4. The class given is physicochemical. To be noted: buffer.

In the case of `CC(C)[C@H](NC(=O)c1ncc(-c2ccc(NC(=O)Nc3ccccc3Cl)cc2)s1)C(=O)O`, the Tmax in data set [1] was 9.6 min. This molecule also showed a half-life in data set [2] of 29.4 min. This molecule also registered a Cmax in data set [3] of 1.9 µM. In data set [4], the AUC(0-t) is 623 ng·h/mL. The molecule also gave an AUC(0-inf) in data set [5] of 672 ng·h/mL. In addition, in data set [6], the Activity stood at 82%.

Regarding `CC(C)[C@H](NC(=O)c1ccc(-c2ccc(Nc3nc4ccc(F)cc4s3)cc2)cc1)C(=O)O`, the Tmax in data set [1] is 15 min. Further, the half-life in data set [2] was 37.2 min. This molecule also showed a solubility in data set [7] of 10 µg/mL (≈ 21.6 µM). In data set [3], this molecule had a Cmax of 5.3 µM. Also, the AUC(0-t) in data set [4] is 5340 ng·h/mL. This molecule also registered an AUC(0-inf) in data set [5] of 5350 ng·h/mL. The Activity in data set [6] is 90%.

As to `CC(C)[C@H](NC(=O)c1ncc(-c2ccc(NC(=O)c3ccc(C(C)(C)C)cc3)cc2)s1)C(=O)O`, in data set [1], the Tmax came out at 10.2 min. This molecule also had a half-life in data set [2] of 49.8 min. In data set [3], the Cmax is 11.3 µM. In addition, the area under the curve AUC(0-t) in data set [4] was 7060 ng·h/mL. The molecule also had an AUC(0-inf) in data set [5] of 7070 ng·h/mL. In addition, the Activity in data set [6] stood at 87%.

For the origin of these results see ChEMBL document CHEMBL2401668, “Evaluation of thiazole containing biaryl analogs as diacylglycerol acyltransferase 1 (DGAT1) inhibitors” (Eur J Med Chem, 2013).
